Measurements from the array DNA melting data of Ke et al. (doi:10.1101/2024.01.08.574731).

Assays:
[1] = melting temperature; fluorescence melt of hairpins on a sequencing array, two-state fit, raised by 9.35 °C to match UV melts; conditions: sodium 0.088 M
Outline: (§1)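 Cy3 signals were normalised both to pre-quench Cy3 and to control constructs. They came from library hairpins carrying annealed Cy3 and quencher oligos on a sequenced MiSeq flow cell, imaged in 50 mM Na-HEPES pH 8.0, 25 mM NaCl, in 2.5 °C steps up to 60 °C. Bootstrapped two-state fits gave melting temperature and folding enthalpy, and four replicates were combined by inverse variance. Fitted temperatures were then raised by 9.35 °C to match UV melts.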

[2] = folding enthalpy; higher = less favourable; fluorescence melt of hairpins on a sequencing array, two-state fit; conditions: sodium 0.088 M
Outline: as §1

Row | Sequence | Tm [1] | folding enthalpy [2]
1 | GAGCACGAAAGTGACTC ((((((....))).))) | 47.3 °C | -19.5 kcal/mol
2 | GATCTAACATAGATC ((((((...)))))) | 39.5 °C | -33.1 kcal/mol
3 | GCCCCTTCGAAAGAAGGC (((..(((....)))))) | 37 °C | -8.55 kcal/mol
4 | GCAGCGGGAAACCACCGC ((.(.((....)).).)) | 39.8 °C | -14.2 kcal/mol
5 | GTGTCGGAAACGACAC ((((((....)))))) | 69.2 °C | -30.9 kcal/mol
6 | GATCCCCAGGGGGATC ((((((....)))))) | 65.5 °C | -29 kcal/mol
7 | GATGATGCGAAAGCAATC (((..(((....)))))) | 37.6 °C | -13.7 kcal/mol
8 | GTAAGGGGAAACCCTCAC ((.((((....)))).)) | 30.2 °C | -13.7 kcal/mol
9 | GGCACGGGAAACTGTGCC (((((.(....).))))) | 62.2 °C | -41.4 kcal/mol
10 | GTGCCCTCGAAAGAGCAC (((..(((....)))))) | 43 °C | -18.8 kcal/mol
11 | GTGCCCGGAAACGGGTGC (..((((....))))..) | 53.9 °C | -21.9 kcal/mol
12 | GACCTTGGAAACGAGGTC (((((.(....).))))) | 50.9 °C | -38.9 kcal/mol
13 | GACTGCGAAAGCACGTC ((((((....))).))) | 56.4 °C | -15.8 kcal/mol
14 | GATCTAGATCTAGATC ((((((....)))))) | 47.5 °C | -37.3 kcal/mol
15 | GTCGCGCGAAAGCGAGAC (((.(((....))).))) | 68.2 °C | -25.4 kcal/mol
16 | GATCGCGAGGGCGATC ((((((....)))))) | 68 °C | -38 kcal/mol
17 | GGTATCACGAAAGTGACC (((..(((....)))))) | 30 °C | -9.93 kcal/mol
18 | GTGTGCGAAAGCAAACAC ((((((....)))..))) | 51.7 °C | -24.1 kcal/mol
19 | GGCCAGTCGAAAGACGCC (((..(((....)))))) | 50.1 °C | -18.2 kcal/mol
20 | GACTAGCGAAAGCTGTC (((.(((....)))))) | 50.3 °C | -19.6 kcal/mol
21 | GAAGACGAAAGTCGATTC ((((((....)))..))) | 47.4 °C | -24.1 kcal/mol
22 | GCCTGGGGAAACCCAAGC ((.((((....)))).)) | 42.7 °C | -21.5 kcal/mol
23 | GATCATCATGATGATC ((((((....)))))) | 53.8 °C | -38 kcal/mol
24 | GTCCTGCGAAAGCAGAC (((.(((....)))))) | 47.4 °C | -12.1 kcal/mol

Row | Sequence | Tm [1] | folding enthalpy [2]
25 | GCCACTCGAAAGAGAGGC (((.(((....))).))) | 60 °C | -39.1 kcal/mol
26 | GTTCGGCGAAAGCCAAC (((.(((....)))))) | 42.9 °C | -12.3 kcal/mol
27 | GCGCACTCGAAAGAGCGC (((..(((....)))))) | 57.1 °C | -23.6 kcal/mol
28 | GCGGATGCCGC ((((...)))) | 58.8 °C | -10.5 kcal/mol
29 | ACCTAGAAATAGGT (((((....))))) | 36.8 °C | -11.8 kcal/mol
30 | GTGACCGGAAACGGTTAC ((.((((....)))).)) | 54.9 °C | -26.4 kcal/mol
31 | GATCACCGCAGTGATC ((((((....)))))) | 59 °C | -40 kcal/mol
32 | GCCAAGCGAAAGCCTAGC ((.(.((....)).).)) | 31.2 °C | -9.82 kcal/mol
33 | GATCACGCGGGTGATC ((((((....)))))) | 57.1 °C | -32 kcal/mol
34 | GGGGTCGAAAGACGTCCC ((((((....)))..))) | 42.4 °C | -18.5 kcal/mol
35 | GAGCGTGGAAACATGCTC ((((.((....)).)))) | 55 °C | -55.5 kcal/mol
36 | GTTAAGCCGAAAGGCAAC (((..(((....)))))) | 32.9 °C | -10.5 kcal/mol
37 | GTGTTGGGAAACTGACAC ((((..(....)..)))) | 39.3 °C | -27.6 kcal/mol
38 | GCACGGCGAAAGCCAGGC ((..(((....)))..)) | 55 °C | -14.9 kcal/mol
39 | GGGAGAGGAAACTCTTCC ((.((((....)))).)) | 45.5 °C | -30.7 kcal/mol
40 | GATAACCCGAAAGGGATC (((..(((....)))))) | 28.9 °C | -17.8 kcal/mol
41 | GTTCTGGGAAACCAGGAC ((.((((....)))).)) | 49.1 °C | -31.8 kcal/mol
42 | GCGTCCTACGC ((((...)))) | 62.5 °C | -20.2 kcal/mol
43 | GCTAGGCGAAAGCATGGC ((.(.((....)).).)) | 50.1 °C | -20.7 kcal/mol
44 | GCTTTCGAAAGAAGCAGC ((((((....)))..))) | 35.4 °C | -12.9 kcal/mol
45 | GCCCTTCGAAAGAATGGC (((.(((....))).))) | 47.4 °C | -34.3 kcal/mol
46 | GAGGCGGGAAACTGCCTC (((((.(....).))))) | 61.1 °C | -39.1 kcal/mol
47 | GGCGGGGGAAACCCTGCC (((.(((....))).))) | 65.2 °C | -27 kcal/mol
48 | GATCCCTGGTGGGATC ((((((....)))))) | 58.1 °C | -31.1 kcal/mol

Row | Sequence | Tm [1] | folding enthalpy [2]
49 | GATCGTCATAACGATC ((((((....)))))) | 55 °C | -38.8 kcal/mol
50 | GATCTGGTCGCAGATC ((((((....)))))) | 52.4 °C | -24.9 kcal/mol
51 | GATCCTAGACAGGATC ((((((....)))))) | 50.4 °C | -36.5 kcal/mol
52 | GATCAATTTTTTGATC ((((((....)))))) | 47.3 °C | -35.1 kcal/mol
53 | GCGGGACCCGC ((((...)))) | 55.9 °C | -24.5 kcal/mol
54 | GATCAGTCGTCTGATC ((((((....)))))) | 52.3 °C | -36.5 kcal/mol
55 | GTCAAGGGAAACTTTGAC (((((.(....).))))) | 40.3 °C | -26.4 kcal/mol
56 | GAAGGAGGAAACTCCTTC (((((((....))))))) | 58.3 °C | -33.6 kcal/mol
57 | GCGGTCGAAAGACTCGC ((((((....))).))) | 54.6 °C | -29 kcal/mol
58 | GAGGACGAAAGTCCACTC ((((((....)))..))) | 52.4 °C | -12.7 kcal/mol
59 | GCATTGCGAAAGCAGCGC ((..(((....)))..)) | 54.9 °C | -16.1 kcal/mol
60 | GAAGACGAAAGTCCTTTC ((((((....)))..))) | 29.6 °C | -11.6 kcal/mol
61 | GATCCTGGCAAGGATC ((((((....)))))) | 63.3 °C | -44.6 kcal/mol
62 | CGAGCGGAAACGCCGTCG ((((((....)))..))) | 55 °C | -15.5 kcal/mol
63 | TTATGGAAACATAA (((((....))))) | 22.8 °C | -8.55 kcal/mol
64 | GCCTGGCGAAAGCTCGGC (((..((....))..))) | 55.9 °C | -18.8 kcal/mol
65 | GACCTAGAAATAGGTC ((((((....)))))) | 51.3 °C | -35.6 kcal/mol
66 | GCACTGCGAAAGCCTTGC (((..((....))..))) | 36.6 °C | -21.9 kcal/mol
67 | GCAGGTGGAAACACCCGC ((.((((....)))).)) | 50 °C | -23.4 kcal/mol
68 | CGATCGGAAACGATATCG ((((((....)))..))) | 35.5 °C | -18.4 kcal/mol
69 | GTGTGTGGAAACATGCAC (((..((....))..))) | 43.3 °C | -27.4 kcal/mol
70 | GAGTCCGAAAGGATCCTC ((((((....)))..))) | 34.1 °C | -12.1 kcal/mol
71 | GCTAGGCGAAAGCTTAGC ((((.((....)).)))) | 61 °C | -31.1 kcal/mol
72 | GTGCTCTCGAAAGAGCAC (((..(((....)))))) | 62.6 °C | -40.3 kcal/mol

Row | Sequence | Tm [1] | folding enthalpy [2]
73 | GGACTACGAAAGTATTCC (((.(((....))).))) | 39.2 °C | -34.8 kcal/mol
74 | GGTCGGCGAAAGCCTACC (((.(((....))).))) | 53.5 °C | -25.9 kcal/mol
75 | GAGTCACGAAAGTGCCTC (((.(((....))).))) | 50 °C | -23.5 kcal/mol
76 | GCAAACACGAAAGTGTGC (((..(((....)))))) | 48.6 °C | -15.4 kcal/mol
77 | GATCCACCTTTGGATC ((((((....)))))) | 50.1 °C | -34.9 kcal/mol
78 | AAACTGAAAAGTTT (((((....))))) | 33.6 °C | -13.4 kcal/mol
79 | GCTGGCTCGAAAGAGAGC (((..(((....)))))) | 36.9 °C | -11.1 kcal/mol
80 | CAACCCGAAAGGCTTG (((.((....)).))) | 30.2 °C | -16 kcal/mol
81 | GTTTGCGAAAGCAAAAC ((((((....))).))) | 52.6 °C | -17.4 kcal/mol
82 | GCATCCGGAAACGGGTGC (((.(((....))).))) | 62.7 °C | -39.5 kcal/mol
83 | GAGCCCGAAAGGGACTC ((((((....))).))) | 54.8 °C | -22.9 kcal/mol
84 | GCTACCGAAAGGTAGAGC ((((((....)))..))) | 53.7 °C | -19.1 kcal/mol
85 | GGTAGGGGAAACCTTACC ((((.((....)).)))) | 44.1 °C | -30.5 kcal/mol
86 | GCGTGTTACGC ((((...)))) | 61.6 °C | -24 kcal/mol
87 | GATCGATCATCGATC ((((((...)))))) | 50.5 °C | -33.2 kcal/mol
88 | GATCTATGTGTAGATC ((((((....)))))) | 48 °C | -49.8 kcal/mol
89 | GTGGTTGGAAACAGCCAC ((((.((....)).)))) | 52.4 °C | -44.1 kcal/mol
90 | GATCGAAATTCGATC ((((((...)))))) | 48.9 °C | -33.7 kcal/mol
91 | GATCACGAAAGTGTTATC ((((((....)))..))) | 28.4 °C | -9.57 kcal/mol
92 | GATCGAGGTCTCGATC ((((((....)))))) | 55.8 °C | -38.5 kcal/mol
93 | GTCGCTGCGAAAGCAGAC (((..(((....)))))) | 38.5 °C | -10 kcal/mol
